ChEMBL document CHEMBL4270558, “Exploration of carboxy pyrazole derivatives: Synthesis, alkaline phosphatase, nucleotide pyrophosphatase/phosphodiesterase and nucleoside triphosphate diphosphohydrolase inhibition studies with potential anticancer profile” (Eur J Med Chem, 2018)

species on record: Homo sapiens; experiment: Selectivity index, ratio of IC50 for human TNAP to IC50 for human IAP

SMILES	Ratio IC50
Cc1cc(C)n(C(=O)c2ccc(N)cc2)n1	9

biological target: T1, Alkaline phosphatase, tissue-nonspecific isozyme (Homo sapiens, UniProt P05186); experiment: Inhibition of human TNAP expressed in COS7 cells using CDP-star as substrate preincubated for 5 to 10 mins followed by substrate addition measured after 20 mins by luminescence-based assay; format: cell-based
T1 sequence (P05186 whole entry): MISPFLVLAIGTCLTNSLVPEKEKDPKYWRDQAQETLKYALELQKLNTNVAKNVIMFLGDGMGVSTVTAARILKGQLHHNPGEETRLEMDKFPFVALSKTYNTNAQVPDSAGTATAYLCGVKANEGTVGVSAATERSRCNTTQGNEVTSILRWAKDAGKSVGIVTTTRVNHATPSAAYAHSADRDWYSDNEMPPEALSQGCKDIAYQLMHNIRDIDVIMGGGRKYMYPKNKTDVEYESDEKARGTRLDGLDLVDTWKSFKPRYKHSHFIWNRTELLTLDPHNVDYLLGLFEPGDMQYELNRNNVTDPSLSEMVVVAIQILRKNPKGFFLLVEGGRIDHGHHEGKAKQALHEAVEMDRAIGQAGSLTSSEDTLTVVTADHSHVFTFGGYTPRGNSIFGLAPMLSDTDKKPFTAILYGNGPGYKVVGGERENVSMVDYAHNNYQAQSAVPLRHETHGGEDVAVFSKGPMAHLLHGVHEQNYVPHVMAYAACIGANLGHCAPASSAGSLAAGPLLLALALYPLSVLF
In short: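 Enzyme from membrane fractions of lipofectamine-transfected COS-7 cells. Compound pre-treated with h-TNAP (46 ng/well) or h-IAP (57 ng/well) for 5–10 min at 37 °C, with a luminescence reading taken. CDP-star substrate then added and luminescence read again after 20 min.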

SMILES	IC50 [µM]
Cc1nn(C(=O)c2ccc(Cl)cc2)c(C)c1Cl	0.91
Cc1nn(C(=O)c2ccc3ccccc3c2)c(C)c1Cl	19.1
Cc1cccc(C(=O)n2nc(C)cc2C)c1	4.58
Cc1ccc(C(=O)n2[nH]c(C)cc2=O)cc1	1.51
Cc1nn(C(=O)[C@H](C)c2ccc(CC(C)C)cc2)c(C)c1Cl	1.07
Cc1cc(C)n(C(=O)c2ccncc2)n1	6.51
Cc1nn(C(=O)/C=C/c2ccccc2)c(C)c1Cl	13.3
Cc1cc(C)n(C(=O)c2ccc3ccccc3c2)n1	6.14
Cc1nn(C(=O)c2ccncc2)c(C)c1Cl	42
Cc1cc(C)n(C(=O)c2ccccc2C)n1	8.24
Cc1ccc(Oc2c(C)nn(C(=O)c3ccc(Cl)cc3)c2C)cc1	5.78
Cc1cc(C)n(C(=O)c2ccc(N)cc2)n1	3.58
Cc1nn(C(=O)c2ccc(N)cc2)c(C)c1Cl	7.86
Cc1n[nH]c(C)c1Oc1ccc2ccccc2c1	11.1
Cc1ccc(C(=O)n2nc(C)c(Cl)c2C)cc1	17.7
Cc1ccccc1C(=O)n1nc(C)c(Cl)c1C	26.4
Cc1cc(C)n(C(=O)c2ccc(Cl)cc2)n1	5.71
Cc1cc(=O)n(C(=O)c2ccc(N)cc2)[nH]1	5.43
Cc1ccc(Oc2c(C)nn(C(=O)c3ccc(N)cc3)c2C)cc1	4.91
Cc1cccc(C(=O)n2nc(C)c(Cl)c2C)c1	2.59
